Assay results: ChEMBL document CHEMBL1134405 (J Med Chem, 2001)
Active and inactive are the calls of the source. The calls are words filed in the database; no cut-off is given here. Peptide text beside a SMILES is read from it.

Columns and labels:
[1] = target: Glucagon receptor (Rattus norvegicus, UniProt P30082); test: IC50 value was expressed as inhibition of [125]glucagon specific binding.
Procedure, shortened: (§1)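 Incubation 10 min at 30 °C, then ice cooling and filtration on 0.45 μm cellulose acetate, gamma counting. Nonspecific binding taken with 1024 nM unlabeled peptide and subtracted. Read as % inhibition of specific binding. Triplicates, repeated twice.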

[2] = target: T1, Adenylate cyclase (Rattus norvegicus) (UniProt D4A3N4+P26770+Q04400+P26769+Q03343+P40146+Q8CFM9+P21932); test: Maximum stimulation of adenylate cyclase.; assay type: protein assay
[3] = target: Glucagon receptor (Rattus norvegicus) (UniProt P30082); test: Relative binding by measuring competition for glucagon receptor between [125]glucagon and the compound.; procedure, shortened: as §1
Glucagon receptor (Rattus norvegicus), sequence (P30082 whole entry): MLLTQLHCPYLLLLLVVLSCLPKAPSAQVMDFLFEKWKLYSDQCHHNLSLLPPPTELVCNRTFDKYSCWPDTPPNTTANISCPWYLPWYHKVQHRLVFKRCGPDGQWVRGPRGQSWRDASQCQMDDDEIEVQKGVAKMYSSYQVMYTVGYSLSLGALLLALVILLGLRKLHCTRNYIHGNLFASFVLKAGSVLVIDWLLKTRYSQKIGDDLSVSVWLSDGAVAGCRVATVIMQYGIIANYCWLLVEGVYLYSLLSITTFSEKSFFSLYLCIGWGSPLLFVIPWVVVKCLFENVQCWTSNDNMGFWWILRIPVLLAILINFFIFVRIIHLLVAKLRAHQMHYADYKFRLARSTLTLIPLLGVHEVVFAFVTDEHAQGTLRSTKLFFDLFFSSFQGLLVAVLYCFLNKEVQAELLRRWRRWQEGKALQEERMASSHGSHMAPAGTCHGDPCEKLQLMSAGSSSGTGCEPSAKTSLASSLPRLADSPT

[4] = target: T1, Adenylate cyclase (Rattus norvegicus); test: Adenylate cyclase stimulation; Inactive up to 100 uM.; assay type: protein assay
[5] = A dose-response plot was obtained by determining the response when the concentration of glucagon was varied while the concentration was kept same.

Glucagon receptor, sequence (P30082 whole entry): as above

CSCC[C@H](NC(=O)[C@H](CC(C)C)NC(=O)[C@H](Cc1c[nH]c2ccccc12)NC(=O)[C@H](CCC(N)=O)NC(=O)[C@@H](NC(=O)[C@H](Cc1ccccc1)NC(=O)[C@H](CC(=O)O)NC(=O)[C@H](CCC(N)=O)NC(=O)[C@H](C)NC(=O)[C@H](CCCNC(=N)N)NC(=O)[C@H](CCCNC(=N)N)NC(C)=O)C(C)C)C(=O)N[C@@H](CC(N)=O)C(=O)N[C@H](C(N)=O)[C@@H](C)O gave an IC50 [1] of 2300 nM.
With CC(=O)N[C@@H](Cc1ccccc1)C(=O)N[C@@H](CS)C(=O)N[C@@H](CO)C(=O)N[C@@H](CC(=O)O)C(=O)N[C@@H](Cc1ccc(O)cc1)C(=O)N[C@@H](CO)C(=O)N[C@@H](CS)C(=O)N[C@@H](Cc1ccc(O)cc1)C(=O)N[C@@H](CC(C)C)C(=O)N[C@@H](CC(=O)O)C(N)=O (Ac-FCSDYSCYLD-NH2) the Max stimulation [2] was 0%, the Relative binding [3] was 56% and the IA [4] was “Inactive up to 100 uM”.
In the case of CSCC[C@H](NC(=O)[C@H](CC(C)C)NC(=O)[C@H](Cc1c[nH]c2ccccc12)NC(=O)[C@H](CCC(N)=O)NC(=O)[C@@H](NC(=O)[C@H](Cc1ccccc1)NC(=O)[C@H](CC(=O)O)NC(=O)[C@H](CCC(N)=O)NC(=O)[C@H](C)NC(=O)[C@H](CCCNC(=N)N)NC(=O)[C@H](CCCNC(=N)N)NC(=O)[C@H](CO)NC(=O)[C@H](CC(=O)O)NC(=O)[C@H](CC(C)C)NC(=O)[C@H](Cc1ccc2ccccc2c1)NC(=O)[C@H](CCCCN)NC(=O)[C@H](CO)NC(=O)[C@H](Cc1ccc2ccccc2c1)NC(C)=O)C(C)C)C(=O)N[C@@H](CC(N)=O)C(=O)N[C@H](C(N)=O)[C@@H](C)O (HELM PEPTIDE1{[ac].[O=C([C@H](Cc1ccc2ccccc2c1)N[*:1])[*:2]].S.K.[O=C([C@H](Cc1ccc2ccccc2c1)N[*:1])[*:2]].L.D.S.R.R.A.Q.D.F.V.Q.W.L.M.N.T.[am]}$$$$V2.0), the IC50 [1] is reported as 800 nM.
In the case of CC(=O)N[C@@H](CS)C(=O)N[C@@H](Cc1ccc(O)cc1)C(=O)N[C@@H](CO)C(=O)N[C@@H](CCCCN)C(=O)N[C@@H](Cc1ccc(O)cc1)C(=O)N[C@@H](CS)C(N)=O (Ac-CYSKYC-NH2), the Max stimulation [2] is reported as 0%, the Relative binding [3] is reported as 0% and the IA [4] is reported as “Inactive up to 100 uM”.
For CC(=O)N[C@@H](Cc1ccccc1)C(=O)N[C@@H](CS)C(=O)N[C@@H](CO)C(=O)N[C@@H](CC(=O)O)C(=O)N[C@@H](Cc1ccc(O)cc1)C(=O)N[C@@H](CS)C(=O)N[C@@H](CCCCN)C(=O)N[C@@H](Cc1ccc(O)cc1)C(=O)N[C@@H](CC(C)C)C(N)=O (Ac-FCSDYCKYL-NH2), the Max stimulation [2] was 0%, the Relative binding [3] was 30% and the IA [4] was “Inactive up to 100 uM”.
With CC(=O)N[C@@H](Cc1ccccc1)C(=O)N[C@H]1CSSC[C@@H](C(=O)N[C@@H](Cc2ccc(O)cc2)C(=O)N[C@@H](CC(C)C)C(N)=O)NC(=O)[C@H](CO)NC(=O)[C@H](Cc2ccc(O)cc2)NC(=O)[C@H](CC(=O)O)NC(=O)[C@H](CO)NC1=O (HELM PEPTIDE1{[ac].F.C.S.D.Y.S.C.Y.L.[am]}$PEPTIDE1,PEPTIDE1,3:R3-8:R3$$$V2.0) the Max stimulation [2] was 0%, the Relative binding [3] was 24% and the IA [4] was “Inactive up to 100 uM”.
CSCC[C@H](NC(=O)[C@H](CC(C)C)NC(=O)[C@H](Cc1c[nH]c2ccccc12)NC(=O)[C@H](CCC(N)=O)NC(=O)[C@@H](NC(=O)[C@H](Cc1ccccc1)NC(=O)[C@H](CC(=O)O)NC(=O)[C@H](CCC(N)=O)NC(=O)[C@H](C)NC(=O)[C@H](CCCNC(=N)N)NC(=O)[C@H](CCCNC(=N)N)NC(=O)[C@H](CO)NC(=O)[C@H](CC(=O)O)NC(=O)[C@H](CC(C)C)NC(=O)[C@H](Cc1ccc(O)cc1)NC(=O)[C@H](CCCCN)NC(=O)[C@H](CO)NC(=O)[C@H](Cc1ccc(O)cc1)NC(=O)CCCCCc1ccccc1)C(C)C)C(=O)N[C@@H](CC(N)=O)C(=O)N[C@H](C(N)=O)[C@@H](C)O (HELM PEPTIDE1{[O=C(CCCCCc1ccccc1)[*:2]].Y.S.K.Y.L.D.S.R.R.A.Q.D.F.V.Q.W.L.M.N.T.[am]}$$$$V2.0) showed an IC50 [1] of 131 nM.
Work on CSCC[C@H](NC(=O)[C@H](CC(C)C)NC(=O)[C@H](Cc1c[nH]c2ccccc12)NC(=O)[C@H](CCC(N)=O)NC(=O)[C@@H](NC(=O)[C@H](Cc1ccccc1)NC(=O)[C@H](CC(=O)O)NC(=O)[C@H](CCC(N)=O)NC(=O)[C@H](C)NC(=O)[C@H](CCCNC(=N)N)NC(=O)[C@H](CCCNC(=N)N)NC(=O)[C@H](CO)NC(=O)[C@H](CC(=O)O)NC(=O)[C@H](CC(C)C)NC(=O)[C@H](Cc1ccc(O)cc1)NC(=O)[C@H](CCCCN)NC(=O)[C@H](CO)NC(=O)[C@H](Cc1ccc(O)cc1)NC(=O)CCCc1ccccc1)C(C)C)C(=O)N[C@@H](CC(N)=O)C(=O)N[C@H](C(N)=O)[C@@H](C)O (HELM PEPTIDE1{[O=C(CCCc1ccccc1)[*:2]].Y.S.K.Y.L.D.S.R.R.A.Q.D.F.V.Q.W.L.M.N.T.[am]}$$$$V2.0) yielded an IC50 [1] of 21.2 nM.
Work on “Ac-YSKYLDSRRAQDFVQWLMNT-NH2 [listing 1 of 2 here]” yielded an IC50 [1] of 60 nM.
With CC(=O)N[C@@H](Cc1ccccc1)C(=O)N[C@H](C(=O)N[C@@H](CO)C(=O)N[C@@H](CS)C(=O)N[C@@H](Cc1ccc(O)cc1)C(=O)N[C@@H](CO)C(=O)N[C@@H](CCCCN)C(=O)N[C@@H](Cc1ccc(O)cc1)C(=O)N[C@@H](CS)C(=O)N[C@@H](CC(=O)O)C(N)=O)[C@@H](C)O (Ac-FTSCYSKYCD-NH2) the Max stimulation [2] was 0%, the Relative binding [3] was 32% and the IA [4] was “Inactive up to 100 uM”.
Work on CSCC[C@H](NC(=O)[C@H](CC(C)C)NC(=O)[C@H](Cc1c[nH]c2ccccc12)NC(=O)[C@H](CCC(N)=O)NC(=O)[C@@H](NC(=O)[C@H](Cc1ccccc1)NC(=O)[C@H](CC(=O)O)NC(=O)[C@H](CCC(N)=O)NC(=O)[C@H](C)NC(=O)[C@H](CCCN=C(N)N)NC(=O)[C@H](CCCN=C(N)N)NC(=O)[C@H](CO)NC(=O)[C@H](CC(=O)O)NC(=O)[C@H](CC(C)C)NC(=O)[C@H](Cc1ccc(O)cc1)NC(=O)[C@H](CCCCN)NC(=O)[C@H](CO)NC(=O)[C@H](Cc1ccc(O)cc1)NC(=O)CCCCCc1ccccc1)C(C)C)C(=O)N[C@@H](CC(N)=O)C(=O)N[C@H](C(N)=O)[C@@H](C)O (HELM PEPTIDE1{[O=C(CCCCCc1ccccc1)[*:2]].Y.S.K.Y.L.D.S.R.R.A.Q.D.F.V.Q.W.L.M.N.T.[am]}$$$$V2.0) yielded a pA2 [5] of 7.37.
For CC(=O)N[C@@H](Cc1ccccc1)C(=O)N[C@H]1CSSC[C@@H](C(=O)N[C@@H](CCCCN)C(=O)N[C@@H](Cc2ccc(O)cc2)C(=O)N[C@@H](CC(C)C)C(N)=O)NC(=O)[C@H](Cc2ccc(O)cc2)NC(=O)[C@H](CC(=O)O)NC(=O)[C@H](CO)NC1=O (HELM PEPTIDE1{[ac].F.C.S.D.Y.C.K.Y.L.[am]}$PEPTIDE1,PEPTIDE1,3:R3-7:R3$$$V2.0), the Max stimulation [2] was 0%, the Relative binding [3] was 62% and the IA [4] was “Inactive up to 100 uM”.
With CC(=O)N[C@@H](Cc1ccccc1)C(=O)N[C@@H](CS)C(=O)N[C@@H](CO)C(=O)N[C@@H](CC(=O)O)C(=O)N[C@@H](Cc1ccc(O)cc1)C(=O)N[C@@H](CO)C(=O)N[C@@H](CS)C(=O)N[C@@H](Cc1ccc(O)cc1)C(=O)N[C@@H](CC(C)C)C(N)=O (Ac-FCSDYSCYL-NH2) the Max stimulation [2] was 0%, the Relative binding [3] was 24% and the IA [4] was “Inactive up to 100 uM”.
In the case of CSCC[C@H](NC(=O)[C@H](CC(C)C)NC(=O)[C@H](Cc1c[nH]c2ccccc12)NC(=O)[C@H](CCC(N)=O)NC(=O)[C@@H](NC(=O)[C@H](Cc1ccccc1)NC(=O)[C@H](CC(=O)O)NC(=O)[C@H](CCC(N)=O)NC(=O)[C@H](C)NC(=O)[C@H](CCCN=C(N)N)NC(=O)[C@H](CCCN=C(N)N)NC(C)=O)C(C)C)C(=O)N[C@@H](CC(N)=O)C(=O)N[C@H](C(N)=O)[C@@H](C)O, the Max stimulation [2] is reported as 0%, the Relative binding [3] is reported as 0.065% and the IA [4] is reported as “Inactive up to 100 uM”.
In the case of “Ac-YSKYLDSRRAQDFVQWLMNT-NH2 [listing 2 of 2 here]”, the pA2 [5] is reported as 7.44.
In the case of CC(=O)N[C@@H](Cc1ccccc1)C(=O)N[C@H](C(=O)N[C@@H](CO)C(=O)N[C@H]1CSSC[C@@H](C(=O)N[C@@H](CC(=O)O)C(N)=O)NC(=O)[C@H](Cc2ccc(O)cc2)NC(=O)[C@H](CCCCN)NC(=O)[C@H](CO)NC(=O)[C@H](Cc2ccc(O)cc2)NC1=O)[C@@H](C)O (HELM PEPTIDE1{[ac].F.T.S.C.Y.S.K.Y.C.D.[am]}$PEPTIDE1,PEPTIDE1,5:R3-10:R3$$$V2.0), the Max stimulation [2] is reported as 0%, the Relative binding [3] is reported as 43% and the IA [4] is reported as “Inactive up to 100 uM”.
Compound CSCC[C@H](NC(=O)[C@H](CC(C)C)NC(=O)[C@H](Cc1c[nH]c2ccccc12)NC(=O)[C@H](CCC(N)=O)NC(=O)[C@@H](NC(=O)[C@H](Cc1ccccc1)NC(=O)[C@H](CC(=O)O)NC(=O)[C@H](CCC(N)=O)NC(=O)[C@H](C)NC(=O)[C@H](CCCN=C(N)N)NC(=O)[C@H](CCCN=C(N)N)NC(=O)[C@H](CO)NC(=O)[C@H](CC(=O)O)NC(=O)[C@H](CC(C)C)NC(=O)[C@H](Cc1ccc(O)cc1)NC(=O)[C@H](CCCCN)NC(=O)[C@H](CO)NC(=O)[C@H](Cc1ccc(O)cc1)NC(=O)CCCc1ccccc1)C(C)C)C(=O)N[C@@H](CC(N)=O)C(=O)N[C@H](C(N)=O)[C@@H](C)O (HELM PEPTIDE1{[O=C(CCCc1ccccc1)[*:2]].Y.S.K.Y.L.D.S.R.R.A.Q.D.F.V.Q.W.L.M.N.T.[am]}$$$$V2.0) has a pA2 [5] of 7.38.
For CC(=O)N[C@@H]1CSSC[C@H](C(N)=O)NC(=O)[C@@H](Cc2ccc(O)cc2)NC(=O)[C@H](CCCCN)NC(=O)[C@@H](CO)NC(=O)[C@H](Cc2ccc(O)cc2)NC1=O, the Max stimulation [2] was 0%, the Relative binding [3] was 0% and the IA [4] was “Inactive up to 100 uM”.
In the case of CC(=O)N[C@@H](Cc1ccccc1)C(=O)N[C@H]1CSSC[C@@H](C(=O)N[C@@H](Cc2ccc(O)cc2)C(=O)N[C@@H](CC(C)C)C(=O)N[C@@H](CC(=O)O)C(N)=O)NC(=O)[C@H](CO)NC(=O)[C@H](Cc2ccc(O)cc2)NC(=O)[C@H](CC(=O)O)NC(=O)[C@H](CO)NC1=O (HELM PEPTIDE1{[ac].F.C.S.D.Y.S.C.Y.L.D.[am]}$PEPTIDE1,PEPTIDE1,3:R3-8:R3$$$V2.0), the Max stimulation [2] is reported as 0%, the Relative binding [3] is reported as 30% and the IA [4] is reported as “Inactive up to 100 uM”.
